Shown are actives, neighbours in structure and some others; about 3.5% of the full set was active somewhere.
MT stabilizer = microtubule stabilization, imaging screen; HeLa tubulin immunostaining HCS, 24 h; share of cells brighter than vehicle mean+2SD; % tubulin-high responders, % at 10 µM; 0.83% of 200,000 active;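 active = plate Z-score above 3 for both tubulin-high and condensed-nucleus cell shares, with cell loss under 80%, at 10 µM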;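 also: anti alpha tubulin signal scored within the nucleus-defined area of each cell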
Yeast growth inh = chemicals that inhibit yeast BB579 growth in restrictive medium (lifespan-shortening candidates); S. cerevisiae BB579 growth, OD615, 48 h; inhibition, % at 10 µM; 0.51% of 140,000 active;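 active = inhibition above a set limit, 3 SD over the mean compound inhibition, cut at about 44% in these data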
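System: DeaD yeast strain BB579; buffer or medium: CSMM-D dextrose restrictive medium; technique: OD at 615 nm; schedule: 4 h cell preincubation, 48 h compound exposure, 30 °C humidified; doses: single 10 µM dose; controls: amphotericin B 10 µg/mL, positive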
Yeast life ext = yeast lifespan extension. S. cerevisiae growth with nicotinamide, OD615; deaD strain in restrictive glucose medium. inhibition of the nicotinamide effect, % at 10 µM. 0.68% of 130,000 active. AID 775;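 active = inhibition above a set limit, placed 3 SD over the median of all compounds, cut at about 26% in these data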;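 also: 0% = nicotinamide-treated wells and 100% = cells grown without nicotinamide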
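Material: Modified budding yeast, DeaD strain | Medium: Restrictive glucose medium | Probe or stimulus: 1.5 mM nicotinamide | Dosing: Single dose 10 µM compound, 0.25% DMSO | Times: 48 h at 30 °C | Technique: OD615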
Efa HMGR inh = E. faecalis class II HMG-CoA reductase inhibition; purified E. faecalis HMGR, NADPH absorbance 340 nm kinetic; inhibition, % at 10 µM; 0.41% of 190,000 active; AID 1066;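 active = inhibition above a set limit, the median over all tested compounds plus 3 SD, cut at about 9.5% in these data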;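 also: enzyme runs in reverse so mevalonate oxidation gives rising NADPH absorbance; 0% = complete reaction with DMSO and 100% = background rate lacking mevalonate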
RAM inhibit = blocks the yeast RAM network. AID 868. 1.8% of 190,000 active. inhibition, % at 50 µM. S. cerevisiae dse1pr::URA3 reporter, 5-FOA growth OD615, 2 d; analog-sensitive cbk1-as2 kinase mutant strain;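 active = inhibition above a set limit, 3 SD over mean compound inhibition, cut at about 8.4% in these data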;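 also: 0% = DMSO-only wells with no growth and 100% = 10 µM 1-NA-PP1 full growth; inhibition rescues growth on 5-FOA so higher OD means more RAM inhibition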
b-catenin transl = beta-catenin nuclear translocation modulation | nuclear translocation activity, % at 5 µM | 0.3% of 190,000 active | HeLa beta-catenin nuclear translocation, immunofluorescence imaging;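 active = nuclear translocation activity above 50% at 5 µM, with a well cell count of 50 or more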;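 also: per-cell ratio of nuclear to cytoplasmic median beta-catenin stain intensity; plate controls were DMSO negative control for no effect and GSK-3 inhibitor IX positive control for full effect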
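Signal – beta-catenin immunofluorescence imaging with DAPI · Test system – human HeLa cell line · Dosing – 5 µM primary single dose, 0.1% DMSO, 0.02–20 µM confirmation series · Measure – % activation, nuclear-to-cytoplasmic median beta-catenin signal ratio per cell · Incubation – 24 h compound exposure at 37°C, 5% CO2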
An asterisk follows results filed as active.

For NS(=O)(=O)c1ccc(NC(=S)NC(=O)c2ccc3c(c2)OCO3)cc1 the results were MT stabilizer 0, Efa HMGR inh -3, RAM inhibit 4 and b-catenin transl -2.
For O=C(Cc1ccccc1[N+](=O)[O-])NCc1ccco1 the results were MT stabilizer 3, Efa HMGR inh -4, RAM inhibit -1 and b-catenin transl 0.
Cc1onc(-c2ccccc2)c1C(=O)Nc1cc(C(F)(F)F)ccc1N1CCOCC1 was read as MT stabilizer 33*, Yeast growth inh -45, Yeast life ext -19, Efa HMGR inh 1, RAM inhibit 2 and b-catenin transl 70*.
O=C(O)c1cnc(-c2ccccc2)nc1Oc1ccc(Cl)cc1 was read as MT stabilizer 4, Efa HMGR inh -5, RAM inhibit 3 and b-catenin transl -1.
Screening COc1cccc(-c2nn(C)c3sc(C(=O)N4CCOCC4)cc23)c1 returned MT stabilizer 3, Yeast growth inh 0, Yeast life ext -12, Efa HMGR inh -4, RAM inhibit 0 and b-catenin transl -2.
Screening CCC(C)NC(=O)CCn1c(-c2ccc(F)cc2)cc(C(C)=O)c1C (stereo not drawn) returned MT stabilizer 4, Efa HMGR inh 9.7*, RAM inhibit 1 and b-catenin transl -4.
For CCOC(=O)c1[nH]c(C)c(C(=O)N2CCN(c3ccccc3)CC2)c1C the results were MT stabilizer 5, Yeast growth inh -17, Yeast life ext -6, Efa HMGR inh -2, RAM inhibit 2 and b-catenin transl -1.
`C=CC[n+]1ccc(/C=C2\C=Cc3cc(C)ccc3N2CC)c2ccccc21` gave MT stabilizer 12, Efa HMGR inh 1, RAM inhibit 0 and b-catenin transl 0.
Screening C/C(=N\N=C(/N)c1nonc1N)c1ccc2c(c1)OCO2 returned b-catenin transl 3.
O=C1CN(C(=O)CNCc2ccccc2)c2ccccc2N1 was read as b-catenin transl -1.
Screening CCOC(=O)c1sc(-c2ccccc2)cc1NC(=O)CSc1nnnn1C returned MT stabilizer 1, Yeast growth inh -7, Yeast life ext -7, Efa HMGR inh -5, RAM inhibit 8.4* and b-catenin transl 0.
For Cc1ccc(/C=C/C(=O)NCC2COc3ccccc3O2)o1 (stereo not drawn) the results were MT stabilizer 3, Efa HMGR inh -2, RAM inhibit 0 and b-catenin transl 0.
`O=C(O)c1ccc(N/N=C/C2=C(N3CCOCC3)C(=C\c3ccccc3)/CC2)cc1` gave b-catenin transl 1.
Cc1cccc(C(=O)CC(=O)c2cc(Cl)ccc2O)c1 was read as MT stabilizer 3, Yeast growth inh 83*, Yeast life ext -6, Efa HMGR inh -2, RAM inhibit -1 and b-catenin transl -15.
For C=CCn1c(SCc2c(C)noc2C)nc2cc(C(=O)O)ccc2c1=O the results were MT stabilizer 35*, Yeast growth inh -4, Yeast life ext -11, Efa HMGR inh -7 and RAM inhibit 2.
`CCC(=NCCc1c(C)[nH]c2ccc(OC(F)(F)F)cc12)C1=C(O)CC(c2ccccc2)CC1=O` (stereo not drawn) gave MT stabilizer 10, Efa HMGR inh 6, RAM inhibit 6 and b-catenin transl 0.
Screening COc1oc(-c2ccc(Cl)cc2)nc1C(F)(F)F returned MT stabilizer 2, Yeast growth inh -4, Efa HMGR inh 21*, RAM inhibit -1 and b-catenin transl -5.
For CCCC(C)NC(=O)COc1ccc(Sc2ccc(OCC(=O)NC(C)CCC)cc2)cc1 (stereo not drawn) the results were MT stabilizer 1, Yeast growth inh -54, Yeast life ext 7, Efa HMGR inh -4, RAM inhibit 10* and b-catenin transl -3.
CC(C)Cc1ccc(C(C)NC(=O)c2ccc(=O)[nH]c2)cc1 (stereo not drawn) was read as MT stabilizer 2, Efa HMGR inh 0, RAM inhibit -1 and b-catenin transl -3.
Screening N#C/C(=C\c1ccc(Cl)c([N+](=O)[O-])c1)c1ccccn1 returned MT stabilizer 66, Efa HMGR inh 7, RAM inhibit 4 and b-catenin transl 80*.
For CCCSc1ccc(-c2nn(-c3ccccc3)cc2/C=C(/C#N)C(=O)N2CCOCC2)cc1 the results were MT stabilizer 3, Yeast growth inh -43, Yeast life ext 10, Efa HMGR inh -2, RAM inhibit 8.8* and b-catenin transl 0.
For Cc1cc(C(=O)COC(=O)c2ccc[nH]c2=O)c(C)n1C the results were MT stabilizer 3, Yeast growth inh -9, Yeast life ext 5, Efa HMGR inh 1, RAM inhibit 3 and b-catenin transl -1.
Screening Cc1cc(C)cc(OCC(=O)O/N=C(\N)c2cccnc2)c1 returned b-catenin transl 0.
Cc1cc(NC(=O)COC(=O)c2ccc(S(=O)(=O)N3CCCc4ccccc43)cc2)no1 was read as MT stabilizer 35*, Yeast growth inh -12, Yeast life ext -24, RAM inhibit 5 and b-catenin transl 70*.
`CNC(=S)NC1(C)CCS(=O)(=O)C1` (stereo not drawn) gave b-catenin transl -1.
For COc1ccc(N=c2oc3c(OC)cccc3cc2C(=O)NCc2ccco2)cc1OC the results were MT stabilizer 8, Yeast growth inh -28, Yeast life ext -7, Efa HMGR inh -5, RAM inhibit 9.9* and b-catenin transl 0.
For CC(=O)Cc1nnn(-c2cc(C)on2)n1 the results were b-catenin transl 0.
For O=C1/C(=C/c2ccccc2)NC(=S)N1C(c1ccccc1)c1ccccc1 the results were MT stabilizer 36*, Yeast growth inh -37, Yeast life ext -4, Efa HMGR inh -3, RAM inhibit 5 and b-catenin transl 61*.
O=C(C1=NN[C@@H]2C(=O)N(Cc3ccccc3)C(=O)[C@H]12)c1ccc(F)cc1 was read as b-catenin transl -2.
CCOc1ccc(/C=N/NC(=O)c2c(C)n(C)c3ccc(OC)cc23)cc1 was read as MT stabilizer 17*, Yeast growth inh -42, Yeast life ext 3, Efa HMGR inh -4, RAM inhibit 3 and b-catenin transl 2.

Assay outcomes from PubChem BioAssay.
